Test results as given in the M2OR odorant receptor database.

Target: T1, OR8D1 (Homo sapiens) (UniProt Q8WZ84)
T1 sequence (whole entry): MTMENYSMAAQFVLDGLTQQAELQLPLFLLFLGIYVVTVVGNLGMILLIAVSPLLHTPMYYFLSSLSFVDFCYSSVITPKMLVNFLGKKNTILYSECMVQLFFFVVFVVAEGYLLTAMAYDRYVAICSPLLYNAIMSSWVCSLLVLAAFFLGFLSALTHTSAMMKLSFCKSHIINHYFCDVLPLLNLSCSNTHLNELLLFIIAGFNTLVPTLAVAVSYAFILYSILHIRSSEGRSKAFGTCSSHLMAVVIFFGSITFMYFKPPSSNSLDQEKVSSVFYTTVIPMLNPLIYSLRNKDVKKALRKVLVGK
Conditions: stereoisomer not certain
In short: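 Assay methods differ from source to source, frequently being transient luciferase assays in mammalian cell lines. For each receptor–molecule pair, the label responsive (active) applies when the original authors judged the measured signal statistically different from baseline, and non-responsive (inactive) applies otherwise.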

Odorant receptor agonist call, inactive:
C=CC(=C)CCC=C(C)C
CCc1ccc(O)cc1
CCC(=O)C1=NCCC1
COc1cccc(OC)c1O
CCOC(=O)C1CCCCC1
CCCCCC=CCCC=O
C=C1CCC2CC1C2(C)C (configuration not stated)
C=CCSC
CSSSC
O=C(O)CCc1ccccc1
C=C(C)c1ccc(C)cc1
CCC(C)c1nccnc1OC (configuration not stated)
CC(C)CCO
Cc1cccc(O)c1
CCCSSSC
CCCCCCCCCC(=O)OCC
CCCCC(C)CCC(=O)O (configuration not stated)
CCC(C)C=O (configuration not stated)
CSCSC
CCOC(=O)CC(C)C
CC(C)CC=O
CCC(S)C(C)=O (configuration not stated)
CCOC(=O)C(C)C
CCCCC1CCC(=O)O1 (configuration not stated)
CC(C)CCCCCCCCCCC=O
CSCCCO
CC(=O)C=CC1=C(C)CCCC1(C)C
CCO
CC(C)=CCCC(C)=CCO
CCCCC(=O)OCC
CCCc1ccc(O)c(OC)c1
CCCCCC(=O)OCC
CCC=CCCC=CCO
Cc1ccc(C(C)C)cc1
CC(C)=CC1CC(C)CCO1 (configuration not stated)
CCCCCC1CCC(=O)O1 (configuration not stated)
CCCCC(CC)CCC(=O)O (configuration not stated)
